Results reported in ChEMBL document CHEMBL1177688, “Synthesis of novel pyrazolic analogues of chalcones and their 3-aryl-4-(3-aryl-4,5-dihydro-1H-pyrazol-5-yl)-1-phenyl-1H-pyrazole derivatives as potential antitumor agents” (2010).

How the values were obtained:
Format in all cases: functional
[1] = Antiproliferative activity against human […] cells after 48 hrs by SRB assay
In short: (§1)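 NCI 60-cell-line human tumour panel, secondary five-dose screen. Compounds tested at 100, 10, 1.0, 0.1 and 0.01 µM with 48 h continuous exposure. Cell growth was estimated by sulforhodamine B protein staining. GI50 is the concentration giving a 50% reduction in net protein increase relative to untreated control cells over the incubation. TGI and LC50 were also derived.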

[2] = system: SR; experiment: Antiproliferative activity against human SR cells after 48 hrs by SRB assay; in short: as §1
[3] = system: EKVX; experiment: Antiproliferative activity against human EKVX cells after 48 hrs by SRB assay; settings: for CC50: read-out: LC50 (the source's name); in short: as §1
[4] = system: NCI-H226; experiment: Antiproliferative activity against human NCI-H226 cells after 48 hrs by SRB assay; settings: NCI-H226, 48 h; for CC50: read-out: LC50 (the source's name); in short: as §1
[5] = system: NCI-H23; experiment: Antiproliferative activity against human NCI-H23 cells after 48 hrs by SRB assay; settings: NCI-H23, 48 h
In short: (§2)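 NCI 60-cell human tumour line panel. Continuous 48 h drug exposure at five concentrations (100, 10, 1.0, 0.1, 0.01 µM). Cell growth estimated by sulforhodamine B protein staining. GI50 = concentration giving 50% reduction in net protein increase versus control cells over the incubation. LC50 = molar concentration killing 50% of cells.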

[6] = system: NCI-H522; experiment: Antiproliferative activity against human NCI-H522 cells after 48 hrs by SRB assay; settings: NCI-H522, 48 h; in short: as §1
[7] = system: HOP-92; experiment: Antiproliferative activity against human HOP92 cells after 48 hrs by SRB assay; settings: HOP-92, 48 h; in short: as §1
[8] = system: NCI-H322M; experiment: Antiproliferative activity against human NCI-H322M cells after 48 hrs by SRB assay; settings: read-out: LC50 (the source's name); in short: as §1
[9] = system: A549; experiment: Antiproliferative activity against human A549 cells after 48 hrs by SRB assay; settings: A549, 48 h, read-out: LC50 (the source's name); in short: as §1
[10] = system: HCT-116; experiment: Antiproliferative activity against human HCT116 cells after 48 hrs by SRB assay; settings: HCT-116, 48 h; in short: as §2
[11] = system: HCT-15; experiment: Antiproliferative activity against human HCT15 cells after 48 hrs by SRB assay; settings: HCT-15, 48 h; for CC50: read-out: LC50 (the source's name); in short: as §1
[12] = system: HT-29; experiment: Antiproliferative activity against human HT-29 cells after 48 hrs by SRB assay; settings: HT-29, 48 h, read-out: LC50 (the source's name); in short: as §1
[13] = system: KM12; experiment: Antiproliferative activity against human KM12 cells after 48 hrs by SRB assay; settings: KM12, 48 h, read-out: LC50 (the source's name); in short: as §1
[14] = system: HCC 2998; experiment: Antiproliferative activity against human HCC2998 cells after 48 hrs by SRB assay; settings: HCC 2998, 48 h; for CC50: read-out: LC50 (the source's name); in short: as §1
[15] = system: SF-295; experiment: Antiproliferative activity against human SF295 cells after 48 hrs by SRB assay; settings: SF-295, 48 h; for CC50: read-out: LC50 (the source's name); in short: as §1
[16] = system: SF-539; experiment: Antiproliferative activity against human SF539 cells after 48 hrs by SRB assay; settings: SF-539, 48 h; in short: as §2
[17] = system: SF-268; experiment: Antiproliferative activity against human SF268 cells after 48 hrs by SRB assay; settings: SF-268, 48 h; in short: as §1
[18] = system: SNB-19; experiment: Antiproliferative activity against human SNB19 cells after 48 hrs by SRB assay; settings: SNB-19, 48 h; for CC50: read-out: LC50 (the source's name); in short: as §1
[19] = system: LOX IMVI; experiment: Antiproliferative activity against human LOXIMVI cells after 48 hrs by SRB assay; in short: as §1
[20] = system: MDA-MB-435; experiment: Antiproliferative activity against human MDA-MB-435 cells after 48 hrs by SRB assay; settings: MDA-MB-435, 48 h, read-out: LC50 (the source's name); in short: as §1
[21] = system: SK-MEL-5; experiment: Antiproliferative activity against human SK-MEL-5 cells after 48 hrs by SRB assay; settings: SK-MEL-5, 48 h; in short: as §2
[22] = system: UACC-257; experiment: Antiproliferative activity against human UACC257 cells after 48 hrs by SRB assay; settings: UACC-257, 48 h; in short: as §1
[23] = system: UACC-62; experiment: Antiproliferative activity against human UACC62 cells after 48 hrs by SRB assay; settings: UACC-62, 48 h; for CC50: read-out: LC50 (the source's name); in short: as §1
[24] = system: M14; experiment: Antiproliferative activity against human M14 cells after 48 hrs by SRB assay; settings: M14, 48 h, read-out: LC50 (the source's name); in short: as §1
[25] = system: SK-MEL-28; experiment: Antiproliferative activity against human SK-MEL-28 cells after 48 hrs by SRB assay; settings: SK-MEL-28, 48 h, read-out: LC50 (the source's name); in short: as §1
[26] = system: IGROV-1; experiment: Antiproliferative activity against human IGROV1 cells after 48 hrs by SRB assay; settings: IGROV-1, 48 h; for CC50: read-out: LC50 (the source's name); in short: as §1
[27] = system: OVCAR-5; experiment: Antiproliferative activity against human OVCAR5 cells after 48 hrs by SRB assay; settings: OVCAR-5, 48 h; for CC50: read-out: LC50 (the source's name); in short: as §1
[28] = system: SK-OV-3; experiment: Antiproliferative activity against human SKOV3 cells after 48 hrs by SRB assay; settings: SK-OV-3, 48 h; for CC50: read-out: LC50 (the source's name); in short: as §1
[29] = system: A498; experiment: Antiproliferative activity against human A498 cells after 48 hrs by SRB assay; settings: A498, 48 h; for CC50: read-out: LC50 (the source's name); in short: as §1
[30] = system: CAKI-1; experiment: Antiproliferative activity against human Caki1 cells after 48 hrs by SRB assay; settings: CAKI-1, 48 h; in short: as §2
[31] = system: RXF 393; experiment: Antiproliferative activity against human RXF393 cells after 48 hrs by SRB assay; settings: RXF 393, 48 h; in short: as §2
[32] = system: SN12C; experiment: Antiproliferative activity against human SN12C cells after 48 hrs by SRB assay; settings: read-out: LC50 (the source's name); in short: as §1
[33] = system: TK-10; experiment: Antiproliferative activity against human TK10 cells after 48 hrs by SRB assay; settings: TK-10, 48 h; for CC50: read-out: LC50 (the source's name); in short: as §1
[34] = system: UO-31; experiment: Antiproliferative activity against human UO31 cells after 48 hrs by SRB assay; settings: UO-31, 48 h; for CC50: read-out: LC50 (the source's name); in short: as §1
[35] = system: DU-145; experiment: Antiproliferative activity against human DU145 cells after 48 hrs by SRB assay; settings: DU-145, 48 h, read-out: LC50 (the source's name); in short: as §1
[36] = system: MCF7; experiment: Antiproliferative activity against human MCF7 cells after 48 hrs by SRB assay; settings: MCF7, 48 h, read-out: LC50 (the source's name); in short: as §1
[37] = system: BT-549; experiment: Antiproliferative activity against human BT549 cells after 48 hrs by SRB assay; settings: BT-549, 48 h; for CC50: read-out: LC50 (the source's name); in short: as §1
[38] = system: T47D; experiment: Antiproliferative activity against human T47D cells after 48 hrs by SRB assay; in short: as §2
[39] = read-out: LC50 (the source's name)

## COc1ccc(C2=NN(C(C)=O)C(c3cn(-c4ccccc4)nc3-c3ccc(Cl)cc3)C2)cc1 (stereo unspecified)
[1]
  GI50: 1.73 µM
  LC50 (50% lethal concentration): > 100 µM
[2]
  GI50: 1.57 µM
[3]
  CC50: > 100 µM
[4]
  CC50: > 100 µM
[5]
  GI50: 1.77 µM
[6]
  GI50: 2.2 µM
  LC50 (concentration killing 50% of tumour cells): > 100 µM
[7]
  GI50: 0.04 µM
[8]
  CC50: > 100 µM
[9]
  CC50: > 100 µM
[10]
  GI50: 1.94 µM
[11]
  GI50: 3.09 µM
  CC50: > 100 µM
[12]
  CC50: > 100 µM
[13]
  CC50: > 100 µM
[14]
  GI50: 2.21 µM
  CC50: > 100 µM
[15]
  GI50: 2.48 µM
  CC50: > 100 µM
[16]
  GI50: 1.87 µM
[17]
  GI50: 4.55 µM
  LC50: > 100 µM
[18]
  CC50: > 100 µM
[19]
  GI50: 1.66 µM
[20]
  CC50: > 100 µM
[21]
  GI50: 1.79 µM
[22]
  GI50: > 100 µM
  LC50 (concentration killing 50% of cells): > 100 µM
[23]
  GI50: 2.4 µM
  CC50: > 100 µM
[24]
  CC50: > 100 µM
[25]
  CC50: > 100 µM
[26]
  CC50: > 100 µM
[27]
  GI50: 1.81 µM
  CC50: > 100 µM
[28]
  GI50: 2.14 µM
  CC50: > 100 µM
[29]
  CC50: > 100 µM
[30]
  GI50: 1.96 µM
[31]
  GI50: 1.82 µM
[32]
  CC50: > 100 µM
[33]
  CC50: > 100 µM
[34]
  CC50: > 100 µM
[35]
  CC50: > 100 µM
[36]
  CC50: > 100 µM
[37]
  CC50: > 100 µM
[38]
  GI50: 1.9 µM

## O=C(/C=C/c1cn(-c2ccccc2)nc1-c1ccc([N+](=O)[O-])cc1)c1ccc(Cl)cc1
[1]
  GI50: 1.86 µM
  LC50 (50% lethal concentration): > 100 µM
[2]
  GI50: 2.76 µM
  LC50 (50% net cell kill): > 100 µM
[3]
  GI50: 4.97 µM
  CC50: > 100 µM
[4]
  GI50: 3.77 µM
  CC50: > 100 µM
[5]
  GI50: 4.99 µM
[5]; [39]
  CC50: > 100 µM
[6]
  GI50: 6.41 µM
  LC50 (concentration killing 50% of tumour cells): > 100 µM
[7]; [39]
  CC50: > 100 µM
[8]
  CC50: > 100 µM
[9]
  CC50: > 100 µM
[10]
  GI50: 2.75 µM
[10]; [39]
  CC50: > 100 µM
[11]
  CC50: > 100 µM
[12]
  CC50: > 100 µM
[13]
  CC50: > 100 µM
[14]
  GI50: > 100 µM
  CC50: > 100 µM
[15]
  GI50: 2.32 µM
  CC50: 74.1 µM
[16]
  GI50: 3.95 µM
[16]; [39]
  CC50: > 100 µM
[17]
  GI50: 3.12 µM
  LC50: > 100 µM
[18]
  GI50: 4.9 µM
  CC50: > 100 µM
[19]; [39]
  CC50: > 100 µM
[20]
  CC50: > 100 µM
[21]
  GI50: > 100 µM
[21]; [39]
  CC50: > 100 µM
[22]
  GI50: > 100 µM
  LC50 (concentration killing 50% of cells): > 100 µM
[23]
  GI50: 11.4 µM
  CC50: > 100 µM
[24]
  CC50: > 100 µM
[25]
  CC50: > 100 µM
[26]
  GI50: 3.54 µM
  CC50: > 100 µM
[27]
  GI50: > 100 µM
  CC50: > 100 µM
[28]
  GI50: 12.5 µM
  CC50: > 100 µM
[29]
  GI50: 3.14 µM
  CC50: > 100 µM
[30]
  GI50: 4.56 µM
[30]; [39]
  CC50: > 100 µM
[31]
  GI50: 2.08 µM
[31]; [39]
  CC50: 9.87 µM
[32]
  CC50: > 100 µM
[33]
  GI50: 3.12 µM
  CC50: > 100 µM
[34]
  GI50: 0.1 µM
  CC50: > 100 µM
[35]
  CC50: > 100 µM
[36]
  CC50: > 100 µM
[37]
  GI50: 2.25 µM
  CC50: > 100 µM
[38]
  GI50: 1.12 µM
[38]; [39]
  CC50: > 100 µM
